# Published values gathered from unrelated publications.
# Read-out: metabolic stability
# Species: mouse
# Sample: liver microsomes
Structure (SMILES),tested at,pH,microsomal CLint [µL/min/mg]
O=c1c2ccc(Oc3ccc(OC(F)(F)F)cc3)cc2[nH]c2cc(Cl)c(F)cc12,1 µM,pH 7.4,1.84
Cc1[nH]c(C)c(S(=O)(=O)Nc2ccc(C(F)(F)F)c(Cl)c2)c1C(=O)N1CCC(F)(F)C1,,,59
CC1(C(F)F)NC(=O)N(c2ccc(F)c(C(F)(F)F)c2)C1=O (stereo not drawn),,,< 7
CC(C)n1ncc2c(C(=O)NCC3(C)CNC3)cc(C3CC3)nc21,,,< 9.6
CCCN(CCC)CCCOc1ccc2c(=O)c3c([nH]c2c1)CCCC3,1 µM,pH 7.4,34.1
CCCCCCCCCCCCCCCC(=O)NCCOC(=O)C[C@@H](CN)CC(C)C,1 µM,pH 7.4,14.6
O=c1c2ccc(OCc3cccc(OC(F)(F)F)c3)cc2[nH]c2cc(F)cc(Cl)c12,1 µM,pH 7.4,7.26
CC(C)c1cc(C(=O)NCCN2CCCC2)c2cnn(C(C)C)c2n1,,,49.1
CC1(C)NC(=O)N(c2ccc3c(c2)OC(F)(F)O3)C1=O,,,< 7
COc1ccc(Cn2cc(CO[C@@H]3O[C@H]4[C@H](OC[C@H]4O)[C@H]3O)nn2)cc1,,,< 14.4
CC1(C(F)(F)F)NC(=O)N(c2ccc(F)c(C(F)(F)F)c2)C1=O (stereo not drawn),,,< 7
CC(C)c1cc(C(=O)NCCN)c2cnn(C(C)C)c2n1,,,< 9.6
CC1(C)NC(=O)N(c2ccc(F)c(OC(F)(F)F)c2)C1=O,,,< 7
CC(C)(C)OC(=O)N1CCC(Oc2ccc3c(=O)c4c(F)cc(Cl)cc4[nH]c3c2)C1 (stereo not drawn),1 µM,pH 7.4,16.7
CCS(=O)(=O)N1CCC2(CC1)NC(=O)N(c1ccc(F)c(C(F)(F)F)c1)C2=O,,,< 7
CNCCNC(=O)c1cc(C(C)C)nc2c1cnn2C(C)C,,,175
O=C1NC2(CCS(=O)(=O)CC2)C(=O)N1c1ccc(F)c(C(F)(F)F)c1,,,< 7
CCCN(CCC)CCNc1ccc2c(=O)c3c([nH]c2c1)CCCC3,1 µM,pH 7.4,81.9
